Holding throughout (assay type): functional
The test system of experiment [1] is P19. Briefly: Cytotoxicity against undifferentiated mouse P19 cells assessed as cell mass at 1 to 100 uM after 24 hrs by SRB assay relative to control. Summed up: (§1)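 Cell mass by SRB assay in P19 cells (CRL-1825), either undifferentiated (P19SCs) or differentiated (P19dCs). Cells exposed to 1, 10 or 100 µM for 24, 48 or 72 h. Values expressed relative to untreated control. Means ± SD from at least 4 independent measurements, 6 repeats each. Significance vs control at p<0.05.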

Experiment [2] concerns P19. As to the kind of experiment: Cytotoxicity against undifferentiated mouse P19 cells assessed as cell mass at 1 to 100 uM after 48 hrs by SRB assay relative to control. The method, boiled down: as §1
A general note: Sulforhodamine B stains cellular protein and so reports cell mass.

For experiment [3], the system named is P19. As to the kind of experiment: Cytotoxicity against undifferentiated mouse P19 cells assessed as cell mass at 1 to 100 uM after 72 hrs by SRB assay relative to control. Summed up: as §1
For experiment [4], the system named is P19. Briefly: Cytotoxicity against differentiated mouse P19 cells assessed as cell mass at 1 to 100 uM after 24 hrs by SRB assay relative to control. The method, boiled down: as §1
Experiment [5] relates to P19. Briefly: Cytotoxicity against differentiated mouse P19 cells assessed as cell mass at 1 to 100 uM after 48 hrs by SRB assay relative to control. Summed up:
as §1

The subject of experiment [6] is P19. As to the kind of experiment: Cytotoxicity against differentiated mouse P19 cells assessed as cell mass at 1 to 100 uM after 72 hrs by SRB assay relative to control. The method, boiled down: as §1
In experiment [7] the test system is P19. As to the kind of experiment: Cytotoxicity against undifferentiated mouse P19 cells assessed as metabolic activity at 1 to 100 uM after 24 hrs by resazurin assay relative to control. The method, boiled down:
(§2)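 Metabolic activity by resazurin reduction in undifferentiated (P19SCs) or differentiated (P19dCs) P19 cells. Exposure to 1, 10 or 100 µM for 24, 48 or 72 h. Read-out relative to untreated control. Significance vs control at p<0.05.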
On the technique in general: Alamar Blue is a resazurin reagent that responds to reducing activity.

Experiment [8] relates to P19. As to the kind of experiment: Cytotoxicity against undifferentiated mouse P19 cells assessed as metabolic activity at 1 to 100 uM after 48 hrs by resazurin assay relative to control. The method, boiled down: as §2
Experiment [9] deals with P19. Briefly: Cytotoxicity against undifferentiated mouse P19 cells assessed as metabolic activity at 1 to 100 uM after 72 hrs by resazurin assay relative to control. The method, boiled down:
as §2

Experiment [10] has as its system P19. As to the kind of experiment: Cytotoxicity against differentiated mouse P19 cells assessed as metabolic activity at 1 to 100 uM after 24 hrs by resazurin assay relative to control. The method, boiled down:
as §2

In experiment [11] the test system is P19. Briefly: Cytotoxicity against differentiated mouse P19 cells assessed as metabolic activity at 1 to 100 uM after 48 hrs by resazurin assay relative to control. The method, boiled down:
as §2

In experiment [12] the test system is P19. As to the kind of experiment: Cytotoxicity against differentiated mouse P19 cells assessed as metabolic activity at 1 to 100 uM after 72 hrs by resazurin assay relative to control. The method, boiled down:
as §2

Experiment [13] deals with P19. As to the kind of experiment: Cytotoxicity against undifferentiated mouse P19 cells assessed as mitochondrial membrane potential at 1 uM after 24 hrs by TMRF dye based fluorescence assay relative to control. The method, boiled down: (§3)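 Undifferentiated (P19SCs) or differentiated (P19dCs) P19 cells incubated 24 or 72 h with 1 or 100 µM. Mitochondrial membrane potential and mitochondrial superoxide levels measured and expressed relative to untreated control. Means ± SD from 4 independent measurements, at least 4 repeats each. Significance at p<0.05.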

The subject of experiment [14] is P19. As to the kind of experiment: Cytotoxicity against undifferentiated mouse P19 cells assessed as mitochondrial membrane potential at 100 uM after 24 hrs by TMRF dye based fluorescence assay relative to control. The method, boiled down:
as §3

Experiment [15] concerns P19. Briefly: Cytotoxicity against undifferentiated mouse P19 cells assessed as mitochondrial membrane potential at 1 uM after 72 hrs by TMRF dye based fluorescence assay relative to control. Summed up: as §3
For experiment [16], the system named is P19. As to the kind of experiment: Cytotoxicity against undifferentiated mouse P19 cells assessed as mitochondrial membrane potential at 100 uM after 72 hrs by TMRF dye based fluorescence assay relative to control. The method, boiled down: as §3
Experiment [17] deals with P19. Briefly: Cytotoxicity against undifferentiated mouse P19 cells assessed as mitochondrial superoxide anion level at 1 uM after 24 hrs by MitoSox dye based fluorescence assay relative to control. The method, boiled down: as §3
Experiment [18] has as its system P19. Briefly: Cytotoxicity against undifferentiated mouse P19 cells assessed as mitochondrial superoxide anion level at 100 uM after 24 hrs by MitoSox dye based fluorescence assay relative to control. The method, boiled down: as §3
Experiment [19] has as its system P19. Briefly: Cytotoxicity against undifferentiated mouse P19 cells assessed as mitochondrial superoxide anion level at 1 uM after 72 hrs by MitoSox dye based fluorescence assay relative to control. Summed up: as §3
Experiment [20] concerns P19. As to the kind of experiment: Cytotoxicity against undifferentiated mouse P19 cells assessed as mitochondrial superoxide anion level at 100 uM after 72 hrs by MitoSox dye based fluorescence assay relative to control. The method, boiled down:
as §3

Experiment [21] relates to P19. Briefly: Cytotoxicity against differentiated mouse P19 cells assessed as mitochondrial membrane potential at 1 uM after 24 hrs by TMRF dye based fluorescence assay relative to control. Summed up:
as §3

For experiment [22], the system named is P19. Briefly: Cytotoxicity against differentiated mouse P19 cells assessed as mitochondrial membrane potential at 100 uM after 24 hrs by TMRF dye based fluorescence assay relative to control. The method, boiled down: as §3
In experiment [23] the test system is P19. Briefly: Cytotoxicity against differentiated mouse P19 cells assessed as mitochondrial membrane potential at 1 uM after 72 hrs by TMRF dye based fluorescence assay relative to control. The method, boiled down:
as §3

In experiment [24] the test system is P19. Briefly: Cytotoxicity against differentiated mouse P19 cells assessed as mitochondrial membrane potential at 100 uM after 72 hrs by TMRF dye based fluorescence assay relative to control. The method, boiled down: as §3
The subject of experiment [25] is P19. As to the kind of experiment: Cytotoxicity against differentiated mouse P19 cells assessed as mitochondrial superoxide anion level at 1 uM after 24 hrs by MitoSox dye based fluorescence assay relative to control. Summed up: as §3
Experiment [26] has as its system P19. As to the kind of experiment: Cytotoxicity against differentiated mouse P19 cells assessed as mitochondrial superoxide anion level at 100 uM after 24 hrs by MitoSox dye based fluorescence assay relative to control. The method, boiled down:
as §3

Experiment [27] concerns P19. Briefly: Cytotoxicity against differentiated mouse P19 cells assessed as mitochondrial superoxide anion level at 1 uM after 72 hrs by MitoSox dye based fluorescence assay relative to control. Summed up:
as §3

Experiment [28] relates to P19. Briefly: Cytotoxicity against differentiated mouse P19 cells assessed as mitochondrial superoxide anion level at 100 uM after 72 hrs by MitoSox dye based fluorescence assay relative to control. The method, boiled down:
as §3

The values below come from ChEMBL document CHEMBL4002604, “Evaluation of biological properties of 3,3',4,4'-benzophenonetetracarboxylic dianhydride derivatives and their ability to inhibit hexokinase activity” (2017).

With `O=C(c1ccc2c(c1)C(=O)N(c1nc[nH]n1)C2=O)c1ccc2c(c1)C(=O)N(c1nc[nH]n1)C2=O`, the Activity in the experiment with P19 [1] is recorded as 81.2%; in the experiment on P19 [2], 77.6%; with P19 [3] it was 45.5%; in the experiment with P19 [4], 93.3%; in the experiment on P19 [5] it was 96%; with P19 [6], 82%. Further, the Activity turned out to be 92.7% in the experiment with P19 [7]; 94% with P19 [8]; 53.2% in the experiment on P19 [9]; 114% in the experiment on P19 [10]; 96.1% in the experiment with P19 [11]; 86.5% in the experiment on P19 [12].

Regarding `O=C(c1ccc2c(c1)C(=O)N(c1ccc(O)cc1)C2=O)c1ccc2c(c1)C(=O)N(c1ccc(O)cc1)C2=O`, the Activity in the experiment on P19 [1] is on record as 90.2%; in the experiment with P19 [2] it was 81.8%; in the experiment on P19 [3], 86.8%; in the experiment on P19 [4] it was 86.7%; with P19 [5], 48.5%; in the experiment with P19 [6], 30.9%. For the same compound, the Activity with P19 [7] is on record as 88.5%; in the experiment with P19 [8] it was 74.4%; in the experiment on P19 [9], 79.9%; with P19 [10], 96.2%; in the experiment on P19 [11], 87.4%; in the experiment on P19 [12] it was 93.8%. Further, the Activity in the experiment on P19 [13] was found to be 176.1%; in the experiment on P19 [14], 206.6%; with P19 [15], 93%; in the experiment with P19 [16], 116.7%; in the experiment on P19 [17], 72.1%; in the experiment with P19 [18], 106.6%. In addition, the Activity came to 78.4% in the experiment with P19 [19]; 72.5% with P19 [20]; 110.6% with P19 [21]; 65.8% in the experiment with P19 [22]; 144.7% in the experiment with P19 [23]; 136.6% in the experiment with P19 [24]. Further, the Activity was 75.8% with P19 [25], 113.2% in the experiment with P19 [26], 138% in the experiment with P19 [27] and 118.8% in the experiment on P19 [28].

In the case of `O=C(c1ccc2c(c1)C(=O)N(CCO)C2=O)c1ccc2c(c1)C(=O)N(CCO)C2=O`, the Activity with P19 [1] is listed as 83.9%; in the experiment on P19 [2], 92.4%; in the experiment on P19 [3] it was 106.7%; in the experiment on P19 [4], 96.2%; in the experiment on P19 [5], 108.4%; in the experiment on P19 [6], 80.5%. The Activity in the experiment on P19 [7] is 101.5%; in the experiment with P19 [8] it was 107.8%; in the experiment on P19 [9] it was 113.8%; in the experiment with P19 [10] it was 113.3%; with P19 [11], 103.7%; in the experiment with P19 [12], 99.4%.

For the compound `O=C(c1ccc2c(c1)C(=O)N(c1ccccc1O)C2=O)c1ccc2c(c1)C(=O)N(c1ccccc1O)C2=O`, the Activity in the experiment with P19 [1] was 103.6%; with P19 [2], 102%; in the experiment on P19 [3], 106.5%; in the experiment on P19 [4], 95.6%; with P19 [5] it was 93%; with P19 [6] it was 79.8%. Moreover, the Activity with P19 [7] was 103.5%; in the experiment with P19 [8] it was 99.7%; with P19 [9] it was 101.2%; in the experiment with P19 [10] it was 105%; in the experiment with P19 [11], 105.3%; in the experiment with P19 [12], 99.4%. Further, the Activity with P19 [13] is 82.2%; in the experiment with P19 [14], 89.6%; in the experiment on P19 [15], 81.9%; in the experiment with P19 [16] it was 81.6%; with P19 [17], 108.7%; in the experiment on P19 [18] it was 108.3%. Moreover, the Activity is reported as 115.4% in the experiment on P19 [19]; 129.9% with P19 [20]; 117.8% in the experiment on P19 [21]; 112% in the experiment with P19 [22]; 89.4% in the experiment with P19 [23]; 93.3% in the experiment with P19 [24]. Moreover, the Activity in the experiment with P19 [25] is 111.1%; with P19 [26] it was 168%; in the experiment with P19 [27] it was 97.8%; in the experiment on P19 [28], 86%.

On to `O=C(c1ccc2c(c1)C(=O)N(CCCO)C2=O)c1ccc2c(c1)C(=O)N(CCCO)C2=O`, for which the Activity was 106% in the experiment with P19 [1]; 101.5% in the experiment with P19 [2]; 100% in the experiment on P19 [3]; 110.6% in the experiment with P19 [4]; 97.9% with P19 [5]; 94.7% in the experiment with P19 [6]. Also, the Activity stood at 105% with P19 [7]; 98.1% in the experiment with P19 [8]; 100% in the experiment on P19 [9]; 100.1% in the experiment with P19 [10]; 101.1% in the experiment on P19 [11]; 98.1% with P19 [12].

Take `O=C(c1ccc2c(c1)C(=O)N(c1c[nH]c(=O)[nH]c1=O)C2=O)c1ccc2c(c1)C(=O)N(c1c[nH]c(=O)[nH]c1=O)C2=O`: the Activity with P19 [1] worked out at 115.2%; in the experiment on P19 [2], 99.4%; in the experiment on P19 [3], 97.4%; in the experiment with P19 [4], 95.8%; in the experiment on P19 [5], 88.2%; in the experiment with P19 [6], 90.8%. Further, the Activity in the experiment with P19 [7] amounted to 113.8%; in the experiment with P19 [8] it was 103.2%; with P19 [9] it was 109.6%; with P19 [10] it was 116.3%; in the experiment with P19 [11], 105.3%; in the experiment on P19 [12] it was 105%.
